S100A4 MyoIIA – blocks human S100A4 binding to myosin IIA peptide | S100A4/TAMRA-MyoIIA peptide fluorescence polarization | inhibition, % at 10.7 µM | 360,000 compounds, 0.14% hits | AID 652163;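 active = mean inhibition of at least 70% across replicates, with every replicate also reaching that level; inconclusive = mean inhibition reaches 70% but some replicates fall short; inactive = mean inhibition below 70%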
Target sequence (P26447 whole entry, looked up): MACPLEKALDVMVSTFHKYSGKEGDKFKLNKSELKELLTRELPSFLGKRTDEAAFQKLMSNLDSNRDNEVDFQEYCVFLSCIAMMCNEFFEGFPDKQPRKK
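Compound dosing: one dose per compound; test system: human S100A4 monomer with TAMRA-labelled myosin IIA peptide; probe or stimulus: TAMRA-labelled myosin IIA heavy-chain peptide probe, 5 nM; medium: HEPES buffer with Ca2+, pH 7.2; schedule: 5 min incubation before reading; benchmarks: neutral control DMSO, positive control TFP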
dFosB act – activators of mouse delta FosB homodimer; purified delta FosB, TAMRA-CDK5 oligo fluorescence polarization; percent of positive-control signal above neutral wells; AID 493131; P13346; activation, % at 25 µM; 340,000 compounds, 0.99% hits;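 active = mean activation above about 17%, with every replicate also reaching it, limit read from the data, passing the limit was not always enough; inconclusive = only one of the two conditions met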
MLL AF4-AF9 inh – blocks AF4 peptide binding to human AF9; 350,000 compounds, 0.47% hits; AlphaScreen, biotin-AF4 peptide binding to FLAG-AF9; P42568; inhibition, % at 10 µM; AID 651704;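 active = every replicate reaching a set inhibition limit, whatever the replicate mean, cut at about 25% in these data; inconclusive = mean inhibition reaches that limit but some replicates miss it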;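 note: 0% = plate neutral control median and 100% = total signal loss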
Target sequence (P42568 whole entry, looked up): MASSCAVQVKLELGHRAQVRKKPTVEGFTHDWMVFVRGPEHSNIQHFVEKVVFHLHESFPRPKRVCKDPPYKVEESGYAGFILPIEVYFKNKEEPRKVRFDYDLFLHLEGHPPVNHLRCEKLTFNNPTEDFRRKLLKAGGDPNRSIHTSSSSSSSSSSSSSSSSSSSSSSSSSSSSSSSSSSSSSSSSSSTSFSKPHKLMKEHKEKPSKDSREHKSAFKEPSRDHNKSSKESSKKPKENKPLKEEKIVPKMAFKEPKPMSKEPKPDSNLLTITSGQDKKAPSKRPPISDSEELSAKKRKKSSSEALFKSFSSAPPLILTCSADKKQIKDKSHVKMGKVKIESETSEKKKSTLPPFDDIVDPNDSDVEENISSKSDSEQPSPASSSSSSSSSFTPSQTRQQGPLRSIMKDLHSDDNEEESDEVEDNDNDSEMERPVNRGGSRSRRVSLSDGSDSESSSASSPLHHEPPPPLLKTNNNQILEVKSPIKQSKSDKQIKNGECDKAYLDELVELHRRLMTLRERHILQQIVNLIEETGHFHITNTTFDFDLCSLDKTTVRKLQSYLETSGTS
RAD52 anneal inh – blocks human RAD52 DNA annealing | P43351 | recombinant RAD52 DNA annealing, FRET fluorescence | inhibition, % at 18.7 µM | 360,000 compounds, 0.46% hits | AID 651710;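 active = every replicate showing at least 50% inhibition; inconclusive = mean inhibition at least 50% but not in every replicate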
RAD54 branch – RAD54 (human) branch migration inhibition; Q92698; RAD54 Holliday junction branch migration, FAM/BHQ fluorescence; inhibition, % at 10.4 µM; 360,000 compounds, 0.14% hits; AID 602329;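 active = mean normalized replicate activity at least 40 and at least half of replicates scoring 40 or more; inconclusive = only one of the two criteria met; inactive = mean below 40 and under half of replicates reaching 40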;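 note: 0% = median of neutral control wells and 100% = median of positive control wells; inhibitors cause a drop in the FAM fluorescence signal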
Numbers without * were called inactive. Hits are enriched below; roughly 1.5% of the tested compounds scored in any of these assays.

`Cc1nc2ccccc2c2oc(C(=O)NCCCN3CCCC(C)C3)cc12` (stereo unspecified) gave S100A4 MyoIIA -0.7, dFosB act -32.4, MLL AF4-AF9 inh -2.7, RAD52 anneal inh 17.5 and RAD54 branch 37.7.
For C[C@@H]1CCCCO[C@H](CN(C)Cc2ccc3c(c2)OCO3)[C@@H](C)CN([C@H](C)CO)C(=O)c2cc(NC(=O)Nc3ccc4c(c3)OCO4)ccc2O1 the results were S100A4 MyoIIA -4.2, MLL AF4-AF9 inh 4.3, RAD52 anneal inh 23.1 and RAD54 branch -3.3.
Cc1cc(/C=N/Nc2ccc([N+](=O)[O-])cn2)c(C)n1-c1ccccc1 was read as dFosB act 22.1*.
For CCN1[C@@H]2c3ccc(-c4ccccc4)c(=O)n3C[C@H]1[C@H](CO)[C@H]2C(=O)NCCCN1CCOCC1 the results were S100A4 MyoIIA -2.0, MLL AF4-AF9 inh 1.7, RAD52 anneal inh -6.6 and RAD54 branch 2.5.
Screening Cc1nnc2ccc(-c3cccc(NC(=O)c4ccco4)c3)nn12 returned S100A4 MyoIIA -3.1, dFosB act -5.4, MLL AF4-AF9 inh 0.2, RAD52 anneal inh -7.4 and RAD54 branch -5.8.
For C[C@@H]1CCCCO[C@@H](CN(C)S(=O)(=O)c2ccccc2)[C@@H](C)CN([C@@H](C)CO)C(=O)c2cc(NC(=O)CCCN(C)C)ccc2O1 the results were S100A4 MyoIIA 150.9*, MLL AF4-AF9 inh -4.1, RAD52 anneal inh 20.4 and RAD54 branch -4.5.
Screening CCOC(=O)c1c(N)n(C2CC(C)(C)NC(C)(C)C2)c2nc3ccccc3nc12 returned dFosB act -5.0 and RAD54 branch 82.6*.
Screening OC1CCCN(Cc2ccc3ccc4cccc5ccc2c3c45)C1 (stereo unspecified) returned dFosB act 67.9* and RAD54 branch 91.3*.
Cc1cccc(C=NNc2cc(C)c3cccc(C)c3n2)n1 was read as S100A4 MyoIIA 2.8, MLL AF4-AF9 inh 25.1* and RAD52 anneal inh -38.5.
CCOc1ccc(NCc2cccn2-c2nnc(N3CCC(C(=O)NCCCN4CCCCC4)CC3)s2)cc1 was read as S100A4 MyoIIA -3.1, dFosB act -1.8, MLL AF4-AF9 inh 33.1*, RAD52 anneal inh 23.6 and RAD54 branch 8.5.
NC(=O)NCC#Cc1ccc2c(c1)[C@]1(C(=O)N2)[C@H](c2ccccc2OCCO)N2[C@H](c3ccccc3)[C@H](c3ccccc3)OC(=O)[C@H]2[C@@H]1C(=O)N1CCCCCCC1 was read as S100A4 MyoIIA 10.9, MLL AF4-AF9 inh 2.8 and RAD52 anneal inh -23.1.
For CCC(=O)Nc1ccc2c(c1)C(=O)N(C)C[C@H](OC)[C@@H](C)CN(C(=O)c1ccccn1)[C@H](C)CO2 the results were S100A4 MyoIIA 4.4, MLL AF4-AF9 inh 31.7*, RAD52 anneal inh -1.9 and RAD54 branch -2.2.
Screening CN(C)C1=C(Cl)C(=O)N(c2ccc(Cl)c(Cl)c2)C1=O returned S100A4 MyoIIA -1.8, dFosB act 23.9*, MLL AF4-AF9 inh -10.0, RAD52 anneal inh -111.6 and RAD54 branch 4.7.
C[C@@H]1CN([C@H](C)CO)C(=O)c2cccc(NC(=O)c3nc4ccccc4s3)c2O[C@H]1CN(C)C(=O)Nc1ccc(C(F)(F)F)cc1 was read as S100A4 MyoIIA -25.1, MLL AF4-AF9 inh 2.7, RAD52 anneal inh 1.6 and RAD54 branch 6.5.
COC(=O)[C@H]1[C@H](CO)[C@H]2Cn3c(ccc(-c4cccc(C(=O)N(C)C)c4)c3=O)[C@H]2N1C was read as S100A4 MyoIIA -35.6, MLL AF4-AF9 inh -17.5, RAD52 anneal inh -6.9 and RAD54 branch 2.3.
`O=C(C[C@H]1CC[C@@H]2[C@H](COC[C@@H](O)CN2S(=O)(=O)c2ccccc2)O1)NCc1ccc(-c2ccccc2)cc1` gave S100A4 MyoIIA -18.3, MLL AF4-AF9 inh 16.0, RAD52 anneal inh 75.4* and RAD54 branch 14.8.
COc1ccc(S(=O)(=O)N(C)C[C@H]2Oc3ncc(-c4ccncc4)cc3C(=O)N([C@@H](C)CO)C[C@H]2C)cc1 was read as S100A4 MyoIIA 90.1*, MLL AF4-AF9 inh -32.7, RAD52 anneal inh 2.0 and RAD54 branch 14.0.
Screening O=C(Cn1c(=O)n(Cc2ccco2)c(=O)c2ccccc21)Nc1cccc(Cl)c1 returned S100A4 MyoIIA -3.6, dFosB act inconclusive, MLL AF4-AF9 inh 8.5, RAD52 anneal inh -17.2 and RAD54 branch -4.9.
Screening CC(C)(O)C#Cc1cccc(-c2nc(C(=O)NCCCN3CCOCC3)cc3c2[C@@H](CCO)N(S(=O)C(C)(C)C)C3)c1 (stereo partly specified) returned S100A4 MyoIIA -10.4, MLL AF4-AF9 inh -4.5, RAD52 anneal inh -29.5 and RAD54 branch 10.1.
CCN(C[C@H]1[C@H](c2ccccc2)[C@H](CO)N1C(C)=O)C(=O)c1ccccn1 was read as S100A4 MyoIIA 103.5*, MLL AF4-AF9 inh 0.4, RAD52 anneal inh -7.0 and RAD54 branch -7.5.
Screening C[C@@H]1CN([C@H](C)CO)C(=O)c2cc(NC(=O)CCC(F)(F)F)ccc2O[C@@H](C)CCCCO[C@@H]1CN(C)S(=O)(=O)c1ccc(Cl)cc1 returned S100A4 MyoIIA -8.5, MLL AF4-AF9 inh -2.3, RAD52 anneal inh -1.3 and RAD54 branch 0.4.
`CC(C)N1CCc2c(sc(NC(=O)c3cc(-c4cccs4)nc4ccccc34)c2C(N)=O)C1` gave dFosB act -0.8 and RAD54 branch 78.0*.
For C[C@@H]1CCCCO[C@@H](CN(C)C(=O)Nc2cccc3ccccc23)[C@H](C)CN([C@@H](C)CO)C(=O)c2cc(N(C)C)ccc2O1 the results were S100A4 MyoIIA -27.6, MLL AF4-AF9 inh 16.7, RAD52 anneal inh 56.0* and RAD54 branch -11.0.
`COCC(=O)N(C)C[C@H]1Oc2cc(-c3ccc(F)cc3)ccc2S(=O)(=O)N([C@H](C)CO)C[C@H]1C` gave S100A4 MyoIIA -34.4, MLL AF4-AF9 inh 3.1, RAD52 anneal inh -9.3 and RAD54 branch 5.2.
For C[C@@H]1CN([C@H](C)CO)C(=O)c2cc(NC(=O)Nc3ccc4c(c3)OCO4)ccc2O[C@@H](C)CCCCO[C@H]1CN(C)S(=O)(=O)c1cn(C)cn1 the results were S100A4 MyoIIA -3.5, MLL AF4-AF9 inh 2.0, RAD52 anneal inh -1.9 and RAD54 branch 2.7.
`COc1ccccc1C1CC(c2ccccc2)=NN1S(=O)(=O)c1ccccc1` (stereo unspecified) gave S100A4 MyoIIA -4.9, dFosB act -6.8, MLL AF4-AF9 inh -53.7, RAD52 anneal inh -9.1 and RAD54 branch 7.1.
